Assay [1] relates to RAW264.7. Briefly: Antiinflammatory activity against LPS-stimulated mouse RAW264.7 cells assessed as reduction of COX2 level at 10 uM after 16 hrs by DC protein assay. The format is functional. The procedure, abridged:
(§1)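 RAW264.7 cells activated with E. coli LPS (0.01 µg/mL) for 16 h with or without test compound. Cells washed in ice-cold PBS, lysed, and centrifuged at 20000g, 30 min, 4 °C. Supernatant protein measured by DC assay (Lowry-modified); equal protein loaded for SDS-PAGE, transferred to PVDF, blocked, and probed 180 min with anti-iNOS or anti-COX-2 (1:1000). Levels reported relative to LPS-only control.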

Assay [2] has as its system RAW264.7. Description: Antiinflammatory activity against LPS-stimulated mouse RAW264.7 cells assessed as reduction of iNOS level at 10 uM after 16 hrs by DC protein assay. The format is functional. The gist of the method:
as §1

Activity calls are given as the source filed them. The rule behind the calls is not given here.

Turning to `C=C1C(=O)C[C@H]2C[C@]3(C)CCC(C)(C)[C@@H]3[C@@]12O`, in assay [1], the outcome was inactive. Further, the Activity in assay [2] stood at 34.8.
Taken in the same sequence, the figures for `C=C1[C@H]2[C@@H](C[C@@H]1OC(C)=O)C[C@]1(C)CCC(C)(C)[C@H]21` were “inactive” and “inactive”.
For `C=C1[C@@H](OC(C)=O)C[C@H]2C[C@]3(C)CCC(C)(C)[C@@H]3[C@@]12O` the same measures were 62.9 and 54.4.
For `C=C1[C@@H](OC(C)=O)C[C@H]2C[C@]3(C)CCC(C)(C)[C@@H]3[C@@]12OC(C)=O` the same measures were “inactive” and “inactive”.
Turning to `C=C1[C@H]2[C@@H](C[C@@H]1O)C[C@]1(C)CCC(C)(C)[C@H]21`, the outcome in assay [1] and in assay [2] was inactive.
With `CC1(C)CC[C@@]2(C)C[C@@H]3CC(=O)C(CO)=C3[C@@H]12`, the outcome in assay [1] and in assay [2] was inactive.
Turning to `C=C1[C@@H](O)C[C@H]2C[C@]3(CO)CCC(C)(C)[C@@H]3[C@@]12O`, the outcome in assay [1] and in assay [2] was inactive.
For the compound `C=C1[C@H]2[C@@H](C[C@@H]1O)C[C@]1(C)CC[C@](C)(CO)[C@H]21`, the outcome in assay [1] and in assay [2] was inactive.
As to `C=C1[C@@H](O)C[C@H]2C[C@]3(C)CCC(C)(C)[C@@H]3[C@@]12O`, the Activity in assay [1] is given as 24.8; in assay [2], 1.2.

(Values after ChEMBL document CHEMBL1149849, “Capnellenes from the Formosan soft coral Capnella imbricata” (2008).)
